Laboratory results reported in ChEMBL document CHEMBL4229549, “Discovery and structural characterization of peficitinib (ASP015K) as a novel and potent JAK inhibitor” (Bioorg Med Chem, 2018).

Experiments:
[1] = Intrinsic clearance in rat liver microsomes; format: ADME, microsome; conditions: read-out: CLH
In short: (§1)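 Compound at 0.2 or 1.0 µM incubated with male SD rat liver microsomes (0.2 mg protein/mL) plus 1 mM NADPH and 0.1 mM EDTA in 100 mM phosphate buffer at 37°C. Percentage remaining was measured by LC/MS/MS. Run in duplicate.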

[2] = Inhibition of JAK1/JAK3 in rat splenocytes assessed as reduction in IL-2-induced T cell proliferation; format: cell-based
In short: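 Male Lewis rat splenocytes, 1.5×10^6 cells/mL in RPMI1640 with 10% FBS and 50 µM 2-mercaptoethanol, primed with concanavalin A 24 h at 37°C to induce IL-2 receptor. Then incubated with IL-2 plus compound at designated concentrations for 3 days. Proliferation read by alamarBlue after 6 h (ex 545/em 590 nm). Duplicate or triplicate wells, IC50 by linear or Sigmoid-Emax regression.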

[3] = target: T1, Tyrosine-protein kinase JAK3 (Homo sapiens, UniProt P52333); assay: Inhibition of recombinant human N-terminal His-tagged JAK3 catalytic domain (795 to 1124 residues) expressed in baculovirus expression system using Biotin-Lyn-Substrate2 after 1 hr by ELISA
T1 sequence (P52333 whole entry): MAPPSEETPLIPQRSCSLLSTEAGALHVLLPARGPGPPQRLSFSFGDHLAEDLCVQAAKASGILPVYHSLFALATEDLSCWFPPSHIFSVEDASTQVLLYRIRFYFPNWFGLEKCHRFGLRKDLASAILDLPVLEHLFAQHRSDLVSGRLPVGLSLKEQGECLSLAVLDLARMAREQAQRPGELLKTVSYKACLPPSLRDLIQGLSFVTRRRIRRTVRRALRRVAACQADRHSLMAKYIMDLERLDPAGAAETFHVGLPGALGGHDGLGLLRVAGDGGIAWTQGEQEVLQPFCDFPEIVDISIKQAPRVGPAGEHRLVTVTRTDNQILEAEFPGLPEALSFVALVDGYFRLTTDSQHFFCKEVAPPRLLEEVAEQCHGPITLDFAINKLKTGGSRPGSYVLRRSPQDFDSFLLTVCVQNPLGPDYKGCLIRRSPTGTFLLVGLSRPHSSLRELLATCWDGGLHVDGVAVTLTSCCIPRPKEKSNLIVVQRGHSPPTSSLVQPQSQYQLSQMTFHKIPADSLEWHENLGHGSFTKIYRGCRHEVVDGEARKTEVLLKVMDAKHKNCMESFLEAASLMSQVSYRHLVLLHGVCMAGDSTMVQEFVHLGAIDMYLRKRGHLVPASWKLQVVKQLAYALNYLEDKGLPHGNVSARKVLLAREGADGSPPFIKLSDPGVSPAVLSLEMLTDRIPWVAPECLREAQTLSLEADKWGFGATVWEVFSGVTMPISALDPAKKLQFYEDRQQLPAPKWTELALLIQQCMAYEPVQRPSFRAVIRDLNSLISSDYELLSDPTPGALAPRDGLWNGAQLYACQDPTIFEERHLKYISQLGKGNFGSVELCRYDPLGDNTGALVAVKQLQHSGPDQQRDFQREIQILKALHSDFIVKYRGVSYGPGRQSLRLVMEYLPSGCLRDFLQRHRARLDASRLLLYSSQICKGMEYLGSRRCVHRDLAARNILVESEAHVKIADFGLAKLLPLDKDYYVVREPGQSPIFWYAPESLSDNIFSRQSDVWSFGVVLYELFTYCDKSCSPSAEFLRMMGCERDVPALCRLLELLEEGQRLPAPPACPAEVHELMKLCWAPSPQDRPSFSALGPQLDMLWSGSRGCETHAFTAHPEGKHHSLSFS
In short: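 Human JAK3 kinase domain with 250 nM biotinylated Lyn substrate peptide and 8 µM ATP (final). Reaction started with enzyme, run 1 h at room temperature on streptavidin plate. Phosphorylation read by anti-phosphotyrosine HRP ELISA. Run in duplicate.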

[4] = target: Tyrosine-protein kinase JAK1 (Homo sapiens, UniProt P23458); assay: Inhibition of recombinant human N-terminal GST-tagged JAK1 catalytic domain (850 to 1154 residues) expressed in baculovirus expression system using Biotin-Lyn-Substrate2 after 1 hr by ELISA
[5] = target: Tyrosine-protein kinase JAK2 (Homo sapiens, UniProt O60674); assay: Inhibition of recombinant human N-terminal His-tagged JAK2 catalytic domain (826 to 1132 residues) expressed in baculovirus expression system using Biotin-Lyn-Substrate2 after 1 hr by ELISA
[6] = Intrinsic clearance in Sprague-Dawley rat liver microsomes at 0.2 uM in presence of NADPH by LC-MS/MS analysis; format: ADME, microsome; conditions: read-out: CLH; in short: as §1
[7] = Inhibition of JAK1/JAK3 in Lewis rat splenocytes assessed as reduction in IL-2-induced T cell proliferation after 3 days by alamar blue assay; format: cell-based; conditions: 72 h
[8] = Cmax in Sprague-Dawley rat at 1 mg/kg, po administered as single dose by LC-MS/MS analysis; format: ADME, organism-based; design: dose 1 mg/kg, route oral; conditions: in vivo
In short: (§2)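 Male SD rats (Crl:CD(SD), 7 weeks old), food deprived before dosing; single oral dose of 1 mg/kg in 0.5 w/v% methylcellulose. Blood was sampled at multiple time points up to 24 h. Unchanged compound in plasma was measured by LC/MS/MS. Parameters were calculated from mean plasma concentrations (n=3) at each time point.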

[9] = Tmax in Sprague-Dawley rat at 1 mg/kg, po administered as single dose by LC-MS/MS analysis; format: ADME, organism-based; conditions: in vivo; in short: as §2
[10] = AUC (0 to infinity) in Sprague-Dawley rat at 1 mg/kg, po administered as single dose by LC-MS/MS analysis; format: ADME, organism-based; design: dose 1 mg/kg, route oral, time infinity; conditions: in vivo; in short: as §2
[11] = AUC (0 to infinity) in Sprague-Dawley rat at 1 mg/kg, iv administered as single dose by LC-MS/MS analysis; format: ADME, organism-based; design: dose 1 mg/kg, time infinity, route intravenous; conditions: in vivo
In short: as §2, with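 “intravenous” for “oral”, “10 v/v% propylene glycol.” for “0.5 w/v% methylcellulose.”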

[12] = Half life in Sprague-Dawley rat at 1 mg/kg, po administered as single dose by LC-MS/MS analysis; format: ADME, organism-based; conditions: in vivo; in short: as §2
[13] = Half life in Sprague-Dawley rat at 1 mg/kg, iv administered as single dose by LC-MS/MS analysis; format: ADME, organism-based; conditions: in vivo
In short: as §2, with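 “intravenous” for “oral”, “10 v/v% propylene glycol.” for “0.5 w/v% methylcellulose.”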

[14] = Total clearance in Sprague-Dawley rat at 1 mg/kg, iv administered as single dose by LC-MS/MS analysis; format: ADME, organism-based; conditions: in vivo
In short: as §2, with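 “intravenous” for “oral”, “10 v/v% propylene glycol.” for “0.5 w/v% methylcellulose.”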

[15] = Volume of distribution at steady state in Sprague-Dawley rat at 1 mg/kg, iv administered as single dose by LC-MS/MS analysis; format: ADME, organism-based; conditions: in vivo, read-out: Vdss
In short: as §2, with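 “intravenous” for “oral”, “10 v/v% propylene glycol.” for “0.5 w/v% methylcellulose.”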

[16] = Oral bioavailability in Sprague-Dawley rat at 1 mg/kg administered as single dose by LC-MS/MS analysis; format: ADME, organism-based; conditions: in vivo
In short: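 Fasted male SD rats, 7 weeks old, given 1 mg/kg as a single dose, orally in 0.5 w/v% methylcellulose and intravenously in 10 v/v% propylene glycol. Plasma was sampled up to 24 h and unchanged compound measured by LC/MS/MS. Bioavailability was derived from mean concentrations (n=3 per time point).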

Chain of Tyrosine-protein kinase JAK2 (O60674 whole entry, the tested form may be a part): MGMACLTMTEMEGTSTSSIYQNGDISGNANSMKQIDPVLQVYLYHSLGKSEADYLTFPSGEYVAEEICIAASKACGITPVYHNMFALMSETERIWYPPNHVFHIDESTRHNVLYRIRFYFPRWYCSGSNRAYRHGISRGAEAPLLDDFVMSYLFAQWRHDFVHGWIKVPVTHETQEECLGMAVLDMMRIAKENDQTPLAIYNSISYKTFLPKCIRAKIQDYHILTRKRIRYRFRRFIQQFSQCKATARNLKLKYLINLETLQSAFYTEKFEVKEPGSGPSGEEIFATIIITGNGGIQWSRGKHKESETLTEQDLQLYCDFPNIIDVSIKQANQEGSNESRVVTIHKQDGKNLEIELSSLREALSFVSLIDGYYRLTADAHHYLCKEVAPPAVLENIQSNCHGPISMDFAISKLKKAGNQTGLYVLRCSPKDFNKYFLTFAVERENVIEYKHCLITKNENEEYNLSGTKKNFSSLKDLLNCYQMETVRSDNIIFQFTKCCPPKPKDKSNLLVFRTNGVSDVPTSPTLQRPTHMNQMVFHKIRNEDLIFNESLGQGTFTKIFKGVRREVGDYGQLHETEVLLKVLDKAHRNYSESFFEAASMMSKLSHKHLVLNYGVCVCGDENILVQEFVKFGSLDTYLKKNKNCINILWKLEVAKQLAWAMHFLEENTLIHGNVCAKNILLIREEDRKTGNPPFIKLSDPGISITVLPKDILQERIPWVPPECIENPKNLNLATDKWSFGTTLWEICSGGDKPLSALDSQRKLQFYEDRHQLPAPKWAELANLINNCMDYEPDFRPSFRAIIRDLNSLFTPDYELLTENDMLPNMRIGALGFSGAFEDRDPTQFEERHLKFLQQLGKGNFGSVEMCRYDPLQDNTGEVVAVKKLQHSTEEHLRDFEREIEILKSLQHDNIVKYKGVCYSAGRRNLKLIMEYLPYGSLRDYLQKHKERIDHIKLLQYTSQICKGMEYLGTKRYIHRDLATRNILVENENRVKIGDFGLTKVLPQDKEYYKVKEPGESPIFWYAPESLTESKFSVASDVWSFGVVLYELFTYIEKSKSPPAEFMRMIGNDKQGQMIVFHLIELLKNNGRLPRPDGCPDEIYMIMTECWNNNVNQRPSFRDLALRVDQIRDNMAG
Chain of Tyrosine-protein kinase JAK1 (P23458 whole entry, the tested form may be a part): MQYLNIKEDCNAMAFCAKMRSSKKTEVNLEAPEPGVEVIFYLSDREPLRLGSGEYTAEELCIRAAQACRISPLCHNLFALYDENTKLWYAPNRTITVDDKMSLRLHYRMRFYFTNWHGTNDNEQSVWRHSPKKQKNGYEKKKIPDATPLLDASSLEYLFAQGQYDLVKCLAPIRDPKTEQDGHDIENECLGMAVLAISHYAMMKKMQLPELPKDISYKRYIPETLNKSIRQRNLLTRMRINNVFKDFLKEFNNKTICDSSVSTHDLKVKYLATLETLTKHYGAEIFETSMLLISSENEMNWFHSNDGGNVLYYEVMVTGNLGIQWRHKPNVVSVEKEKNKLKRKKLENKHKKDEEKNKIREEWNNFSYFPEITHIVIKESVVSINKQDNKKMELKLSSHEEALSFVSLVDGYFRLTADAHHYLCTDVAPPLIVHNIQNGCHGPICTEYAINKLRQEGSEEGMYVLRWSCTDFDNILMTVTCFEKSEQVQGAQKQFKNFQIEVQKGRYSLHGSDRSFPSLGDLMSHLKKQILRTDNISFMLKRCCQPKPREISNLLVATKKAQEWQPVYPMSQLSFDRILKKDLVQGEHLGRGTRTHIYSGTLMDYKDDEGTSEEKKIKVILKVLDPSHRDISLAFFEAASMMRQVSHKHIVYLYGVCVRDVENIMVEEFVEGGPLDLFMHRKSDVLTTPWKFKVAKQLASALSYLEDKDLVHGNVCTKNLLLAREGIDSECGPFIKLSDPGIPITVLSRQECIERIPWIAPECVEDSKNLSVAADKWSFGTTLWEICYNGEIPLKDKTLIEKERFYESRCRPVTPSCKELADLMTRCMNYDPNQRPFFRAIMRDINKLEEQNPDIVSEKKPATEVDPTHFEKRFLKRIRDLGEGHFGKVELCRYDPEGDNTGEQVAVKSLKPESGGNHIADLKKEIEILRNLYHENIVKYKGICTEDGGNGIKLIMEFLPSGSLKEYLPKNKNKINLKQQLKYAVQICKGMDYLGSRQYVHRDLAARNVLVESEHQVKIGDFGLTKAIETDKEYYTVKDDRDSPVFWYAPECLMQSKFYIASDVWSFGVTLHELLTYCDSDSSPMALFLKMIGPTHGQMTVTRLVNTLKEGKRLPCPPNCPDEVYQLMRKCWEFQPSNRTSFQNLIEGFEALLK

Row | SMILES | IC50 [3] | IC50 [4] | IC50 [5] | CLint scaled at 0.2 µM [6] | other results
1 | C[C@@H]1CCCC[C@@H]1Nc1c(C(N)=O)cnc2[nH]ccc12 |  |  |  |  | CLint scaled [1]: > 1000 mL/min/kg; IC50 [2]: 86 nM
2 | NC(=O)c1cnc2[nH]ccc2c1NC1C2CC3CC1CC(F)(C3)C2 (configuration not stated) | 2.1 nM | 19 nM | 11 nM | > 1000 mL/min/kg | 
3 | NC(=O)c1cnc2[nH]ccc2c1N[C@@H]1C[C@H]2CC[C@@H]1C2 (racemic) | 3.2 nM | 24 nM | 15 nM | 859 mL/min/kg | 
4 | COC12CC3CC(C1)C(Nc1c(C(N)=O)cnc4[nH]ccc14)C(C3)C2 (configuration not stated) | 0.63 nM | 7.8 nM | 5 nM | > 1000 mL/min/kg | 
5 | NC(=O)c1cnc2[nH]ccc2c1NC12CC3CC(CC(C3)C1)C2 | 10 nM | 110 nM | 120 nM |  | 
6 | Br.NC(=O)c1cnc2[nH]ccc2c1NC1C2CC3CC1CC(O)(C3)C2 (configuration not stated) |  |  |  | 124 mL/min/kg | IC50 [7]: 10 nM; Cmax [8]: 126 ng/mL; Tmax [9]: 15 min; AUC(0-inf) [10]: 264 ng·h/mL; AUC(0-inf) [11]: 575 ng·h/mL; half-life [12]: 127 min; half-life [13]: 283 min; clearance [14]: 29 mL/min/kg; Vd [15]: 1.83 L/kg; bioavailability [16]: 45.9%
7 | NC(=O)c1cnc2[nH]ccc2c1NC1C2CC3CC(C2)CC1C3 (configuration not stated) | 2.1 nM | 12 nM | 11 nM | > 1000 mL/min/kg | 
